Consider ten compounds from ChEMBL document CHEMBL1126934, “Non-peptide ligands for opioid receptors. Design of kappa-specific agonists” (J Med Chem, 1993).

Experiment [1] concerns the target Delta-type opioid receptor (Rattus norvegicus) (UniProt P33533). Description: Binding affinity for rat delta opioid receptor was evaluated by displacing [3H]- diprenorphine.
A further experiment has as its system Mus musculus. As to the kind of experiment: Antinociceptive activity determined in mouse tail flick assay 30 min after sc injection (peak effect). In kind it is functional. The note with it: 0.5 h. In short, it runs like this:
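Male Swiss mice (20-25 g), tail flick nociceptive threshold, cutoff 8 s. Drug given sc; read 30 min after injection. ED50 with confidence limits by Litchfield and Wilcoxon method.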
(Hot-plate and tail-flick tests time the reaction to a heat stimulus.)

Experiment [2] concerns the target T1, Kappa-type opioid receptor (Cavia porcellus, UniProt P41144). Description: Binding affinity for kappa opioid receptor was evaluated by displacing [3H]- diprenorphine.
Another experiment addresses Mu-type opioid receptor (Rattus norvegicus, UniProt P33535). As to the kind of experiment: Binding affinity for mu opioid receptor was evaluated by displacing [3H]- diprenorphine. In short, it runs like this: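 Rat brain minus cerebellum, homogenised in Tris-HCl pH 7.4, spun 40000g 30 min, membranes resuspended at 0.5 mg/mL protein in 50 mM Tris-HCl pH 7.6. Competition against [3H]diprenorphine; nonspecific binding defined with DAGO (100 nM). Ki via Cheng-Prusoff; triplicate curves, n = 5.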

Experiment [3] addresses T1, Kappa-type opioid receptor.
The target of experiment [4] is T1, Kappa-type opioid receptor. The source holds these as a separate data set.

T1 sequence (P41144 whole entry): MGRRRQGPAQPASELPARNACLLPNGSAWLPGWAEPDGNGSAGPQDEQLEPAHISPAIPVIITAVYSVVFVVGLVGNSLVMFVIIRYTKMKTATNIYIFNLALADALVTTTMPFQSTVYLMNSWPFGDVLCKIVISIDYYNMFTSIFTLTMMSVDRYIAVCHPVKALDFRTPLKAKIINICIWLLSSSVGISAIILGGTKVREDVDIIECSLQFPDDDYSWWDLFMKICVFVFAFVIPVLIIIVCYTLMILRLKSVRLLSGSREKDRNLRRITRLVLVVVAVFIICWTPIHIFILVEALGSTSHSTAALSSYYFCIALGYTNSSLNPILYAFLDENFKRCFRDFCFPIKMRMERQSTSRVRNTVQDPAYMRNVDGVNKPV
Sequence of Mu-type opioid receptor (P33535 whole entry): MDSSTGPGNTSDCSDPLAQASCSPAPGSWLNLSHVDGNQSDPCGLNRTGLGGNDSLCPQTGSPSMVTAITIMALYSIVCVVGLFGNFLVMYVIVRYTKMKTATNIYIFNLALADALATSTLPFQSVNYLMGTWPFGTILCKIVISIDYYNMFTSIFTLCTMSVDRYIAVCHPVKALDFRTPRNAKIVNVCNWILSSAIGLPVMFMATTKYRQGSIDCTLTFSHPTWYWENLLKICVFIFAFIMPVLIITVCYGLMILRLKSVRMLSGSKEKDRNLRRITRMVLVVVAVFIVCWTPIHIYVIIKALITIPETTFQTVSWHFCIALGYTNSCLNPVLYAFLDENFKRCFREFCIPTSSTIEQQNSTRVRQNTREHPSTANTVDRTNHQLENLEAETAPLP
Sequence of Delta-type opioid receptor (Rattus norvegicus) (P33533 whole entry): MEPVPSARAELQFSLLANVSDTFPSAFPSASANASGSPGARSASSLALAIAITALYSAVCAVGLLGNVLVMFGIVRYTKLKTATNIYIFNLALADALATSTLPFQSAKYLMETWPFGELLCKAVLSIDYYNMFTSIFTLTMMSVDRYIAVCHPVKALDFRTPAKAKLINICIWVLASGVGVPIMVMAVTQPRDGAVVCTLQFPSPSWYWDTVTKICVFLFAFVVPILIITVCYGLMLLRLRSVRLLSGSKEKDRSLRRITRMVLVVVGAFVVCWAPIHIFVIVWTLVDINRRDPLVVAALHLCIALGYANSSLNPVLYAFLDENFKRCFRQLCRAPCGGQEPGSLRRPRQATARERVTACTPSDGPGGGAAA

Compound `CN1CC[C@]23c4c5ccc(O)c4O[C@H]2[C@@H](O)C=C[C@H]3[C@H]1C5` [MORPHINE] returned a Binding affinity in experiment [1] of 1.22 µM. Also, the ED50 – broadly, the dose at which the effect has come halfway, by size or by number of responders – in the experiment on Mus musculus was 4.99 mg/kg.
`COC(=O)[C@@]1(c2ccccc2)C[C@@H]1CN1CC[C@@]2(C)c3cc(O)ccc3C[C@@H]1[C@@H]2C`: in experiment [1], the Binding affinity is > 25 µM. Also, the Ki (usually the dissociation constant of the complex between target and ligand, obtained from inhibition or displacement) in experiment [2] was 2640 nM; on Mu-type opioid receptor it was > 25000 nM.
Take `COC(=O)[C@]1(c2ccccc2)C[C@H]1CN1CC[C@@]2(C)c3cc(O)ccc3C[C@@H]1[C@@H]2C`: the Binding affinity in experiment [1] is > 25 µM. The Ki was 240 nM in experiment [2], > 25000 nM at Mu-type opioid receptor, 224 nM in experiment [3] and 926 nM in experiment [4].
In the case of `CCCOC(=O)[C@]1(c2ccccc2)CC1CN1CC[C@@]2(C)c3cc(O)ccc3C[C@@H]1[C@@H]2C` (stereo not given in full), in experiment [1], the Binding affinity was > 25 µM. In addition, the values for the Ki (in experiment [2]; at Mu-type opioid receptor) were 6430 nM and > 25000 nM, respectively.
For the compound `CCOC(=O)[C@]1(c2ccccc2)CC1CN1CC[C@@]2(C)c3cc(O)ccc3C[C@@H]1[C@@H]2C` (stereo not given in full), the Binding affinity in experiment [1] is > 25 µM. Moreover, the Ki in experiment [2] is 4430 nM; at Mu-type opioid receptor it was > 25000 nM.
For `CCC12CCN(CC3CC3)C(C(=O)c3ccc(O)cc31)C2C` (stereo not given), the affinity at Mu-type opioid receptor corresponds to a Ki of 690 nM.
Consider `CCCCOC(=O)[C@]1(c2ccccc2)CC1CN1CC[C@@]2(C)c3cc(O)ccc3C[C@@H]1[C@@H]2C` (stereo not given in full), for which, in experiment [1], the Binding affinity is > 25 µM. For the same compound, the Ki (in experiment [2]; on Mu-type opioid receptor) was > 25000 nM each time.
Turning to `COC(=O)[C@]1(c2ccccc2)C[C@@H]1CN1CC[C@@]2(C)c3cc(O)ccc3C[C@@H]1[C@@H]2C`, in experiment [1], the Binding affinity is > 25 µM. The Ki was 866 nM in experiment [2], > 25000 nM at Mu-type opioid receptor, 833 nM in experiment [3] and 2620 nM in experiment [4]. Besides, the ED50 in the experiment with Mus musculus came to 4.52 mg/kg.
Take `C[C@H]1[C@H]2Cc3ccc(O)cc3[C@]1(C)CCN2CC1C[C@]1(C(=O)O)c1ccccc1` (stereo not given in full): the inhibition constant (Ki) (in experiment [2]; on Mu-type opioid receptor) was > 25000 nM in each case.
Turning to `CC1[C@H]2Cc3ccc(O)cc3[C@]1(C)CCN2CCCc1ccccc1` (stereo not given in full), the Ki in experiment [2] was 1120 nM; on Mu-type opioid receptor it was 825 nM.
